The source made the active and inactive calls. The rule behind the calls is not given here.
How the values were obtained:
[1] = tested on: Escovopsis; test: Antifungal activity against Escovopsis ICBG711 at 100 ug measured after 21 days by ISP-2 agar based assay; type: functional; settings: dose 100.0 µg, time 21.0 day
Method in brief: (§1)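 Agar plug challenge on ISP-2: the producing bacterium was grown alone at plate centre for 7 days, then each fungal strain was point-inoculated 3 cm from centre. 100 µg of compound or miconazole was applied directly at plate centre. Plates were monitored for 21 days at 28 °C, with two replicates per sample–fungus pair.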

[2] = tested on: Escovopsis; test: Antifungal activity against Escovopsis ICBG740 at 100 ug measured after 21 days by ISP-2 agar based assay; type: functional; settings: dose 100.0 µg, time 21.0 day; method in brief: as §1
[3] = tested on: Escovopsis; test: Antifungal activity against Escovopsis ICBG741 at 100 ug measured after 21 days by ISP-2 agar based assay; type: functional; settings: dose 100.0 µg, time 21.0 day; method in brief: as §1
[4] = tested on: Escovopsis; test: Antifungal activity against Escovopsis ICBG1251 at 100 ug measured after 21 days by ISP-2 agar based assay; type: functional; settings: dose 100.0 µg, time 21.0 day; method in brief: as §1
[5] = tested on: Bacillus subtilis; test: Antibacterial activity against Bacillus subtilis NRS 231 by agar-based assay; type: functional, organism-based
[6] = tested on: Escherichia coli; test: Antibacterial activity against Escherichia coli ATCC 25922 by agar-based assay; type: functional, organism-based
[7] = tested on: Staphylococcus aureus; test: Antibacterial activity against methicillin-sensitive Staphylococcus aureus Wichita by agar-based assay; type: functional, organism-based
[8] = tested on: Pseudomonas aeruginosa; test: Antibacterial activity against Pseudomonas aeruginosa Boston 41501 by agar-based assay; type: functional, organism-based
[9] = tested on: Leishmania donovani; test: Antileishmanial activity against Leishmania donovani MHOM/ET/67/HU3 axenic promastigotes assessed as parasite growth inhibition after 72 hrs by resorufin dye based fluorometric analysis; type: functional, organism-based; settings: MHOM/ET/67/HU3, 72 h
Method in brief: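 Axenic promastigotes, 1×10^5 per well in log phase, in M199 pH 7.4 with 10% heat-inactivated FCS at 28 °C. Ten 2-fold dilutions from 0.125 to 64 µM (10 mM DMSO stocks) were incubated for 72 h; miltefosine was the reference. Alamar Blue was added for 3 h, read at ex 536/em 588 nm, normalized to untreated wells, and IC50 obtained by variable-slope fit.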

[10] = tested on: Leishmania donovani; test: Antileishmanial activity against Leishmania donovani MHOM/ET/67/HU3 amastigotes infected in human THP1 cells assessed as parasite growth inhibition after 120 hrs by giemsa staining based inverted microscopic analysis; type: functional, organism-based; settings: MHOM/ET/67/HU3, THP-1, 120 h
Method in brief: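 THP-1 cells (2×10^4/well, RPMI-1640) were differentiated with PMA 20 ng/mL for 72 h at 37 °C, 5% CO2. They were infected with late-stage promastigotes (2×10^5/well) for 24 h, washed, then exposed to serial dilutions for 120 h with a miltefosine control. Cells were methanol-fixed and Giemsa-stained, and amastigotes per macrophage counted microscopically relative to untreated wells. IC50 was from a variable-slope fit.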

[11] = Cytotoxicity against human THP1 cells assessed as growth inhibition after 120 hrs by Alamar blue dye based fluorometric analysis; type: cell-based; settings: THP-1 cells
Method in brief: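 PMA-differentiated THP-1 cells (2×10^4/well, PMA 20 ng/mL, 72 h, 37 °C, 5% CO2) were exposed to serial dilutions for 120 h with a doxorubicin control. Alamar Blue was added for 3 h, read at ex 536/em 588 nm, and inhibition taken relative to untreated wells. IC50 was from a variable-slope fit; mean ± SD of 3 biological replicates.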

[12] = Selectivity index, ratio of CC50 for human THP1 cells to IC50 for antileishmanial activity against Leishmania donovani MHOM/ET/67/HU3 amastigotes infected in human THP1 cells after 120 hrs; type: toxicity, cell-based; settings: read-out: Ratio CC50/IC50
Method in brief: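 Index computed as CC50 in PMA-differentiated THP-1 cells (120 h Alamar Blue read-out) divided by IC50 against intracellular amastigotes in THP-1 (120 h exposure, Giemsa count).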

[13] = tested on: Trichoderma; test: Antifungal activity against Trichoderma ICBG1100 at 100 ug measured after 21 days by ISP-2 agar based assay; type: functional, organism-based; settings: dose 100.0 µg, time 21.0 day; method in brief: as §1
[14] = tested on: Cunninghamella; test: Antifungal activity against Cunninghamella ICBG752 at 100 ug measured after 21 days by ISP-2 agar based assay; type: functional, organism-based; settings: dose 100.0 µg, time 21.0 day; method in brief: as §1

SMILES | Activity [1] | Activity [2] | Activity [3] | Activity [4] | Activity [5] | Activity [6] | Activity [7] | Activity [8] | IC50 [9] [nM] | IC50 [10] [nM] | CC50 at 120 h [11] [nM] | selectivity ratio at 120 h [12] | Activity [13] | Activity [14]
CC[C@H](O[C@H]1C[C@@](C)(O)[C@H](O[C@H]2CC[C@H](OC(=O)[C@H](C)[C@H](O)c3ccc4c(c3)C(=O)C=C(C)C4=O)[C@@H](C)O2)[C@H](C)O1)[C@H](C)[C@H](O)[C@@H](C)[C@H](O)[C@H](C)[C@H]1OC(=O)/C=C/[C@H](C)[C@H](O)C[C@H](O)CCC[C@@H](O)CC[C@@H](C)[C@H](O)C(=O)[C@@]2(O)C[C@@H](O)C[C@@H](C[C@@H](O)C[C@H](O)C[C@H](O)CCC[C@H](O)/C=C/[C@@H]1C)O2 | Active | Active | Active | Active | inactive | inactive | inactive | inactive | 118 | 2320 | 11500 | 4.94 | inactive | inactive
COc1cccc2c1C(=O)c1c(O)c3c(c(O)c1C2=O)C[C@@](O)(C(=O)CO)C[C@@H]3O[C@H]1C[C@H](N)[C@H](O)[C@H](C)O1 [DOXORUBICIN] |  |  |  |  |  |  |  |  |  |  | 580 |  |  | 
CCCCCCCCCCCCCCCCOP(=O)([O-])OCC[N+](C)(C)C [MILTEFOSINE] |  |  |  |  |  |  |  |  | 4980 | 5330 | 60700 | 11.4 |  | 
CC[C@H](O[C@H]1C[C@@](C)(O)[C@H](O[C@H]2CC[C@H](OC(=O)[C@H](C)[C@H](O)c3ccc4c(c3)C(=O)C=C(C)C4=O)[C@@H](C)O2)[C@H](C)O1)[C@H](C)[C@H](O)[C@@H](C)[C@H](O)[C@H](C)[C@H]1OC(=O)/C=C/[C@H](C)[C@H](O)C[C@H](O)CCC[C@@H](O)CC[C@@H](C)[C@H](O)C(=O)[C@@]2(O)C[C@@H](O)C[C@@H](C[C@@H](O)C[C@H](O)C[C@H](O)CCC[C@H](O)[C@@H]3O[C@H]3[C@@H]1C)O2 | Active | Active | Active | Active | inactive | inactive | inactive | inactive | 34 | 91 | 6400 | 70.3 | inactive | inactive
CC[C@H](O[C@H]1C[C@@](C)(O)[C@H](O[C@H]2CC[C@H](OC(=O)[C@H](C)[C@H](O)c3ccc4c(c3)C(=O)C=C(C)C4=O)[C@@H](C)O2)[C@H](C)O1)[C@H](C)[C@H](O)[C@@H](C)[C@H](O)[C@H](C)[C@H]1OC(=O)/C=C/[C@H](C)[C@H](O)C[C@H](O)CCC[C@@H](O)CC[C@@H](C)[C@H](O)C(=O)[C@]2(O)O[C@H](C[C@@H](O)C[C@H](O)C[C@H](O)CCC[C@H](O)[C@@H]3O[C@H]3[C@@H]1C)C[C@H](O)[C@H]2O | Active | Active | Active | Active | inactive | inactive | inactive | inactive | 46 | 73 | 6070 | 83.2 | inactive | inactive
